Test results as given in ChEMBL document CHEMBL1122774, “Tri- and tetrapeptide analogues of kinins as potential renal vasodilators” (J Med Chem, 1984).
Square brackets hold non-standard residues; d marks the D form. Peptide text beside a SMILES is read from it. * marks the point of attachment. ξ: configuration not given here. Butanoyl(4-(4-HOPh)) = O=C(CCCc1ccc(O)cc1)*; ξαMeY = CC(N)(Cc1ccc(O)cc1)C(=O)O; pNA = O=[N+]([O-])c1ccc(N*)cc1; Bz = O=C(c1ccccc1)*

Columns and labels:
[1] = system: Canis familiaris; assay: In vivo percent change in canine renal vascular resistance (RVR) at 3 ug/Kg/min.; type: functional, Canis lupus familiaris
Method in brief: (§1)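 Primary screen in anesthetized dogs (7-17 kg). Drug infused separately at 3, 30 and 300 µg/(kg min), each infusion lasting 5 min, at about 15-min intervals. Read-outs are renal blood flow, mean arterial blood pressure, heart rate, and RVR (MABP / mean RBF), as percent change. Significance thresholds are defined per number of dogs; n = 1-3 dogs.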

[2] = system: Canis familiaris; assay: In vivo percent change in canine heart rate at 300 ug/Kg/min.; type: functional, Canis lupus familiaris; method in brief: as §1
[3] = system: Canis familiaris; assay: In vivo percent change in canine renal blood flow (RBF) at 3 ug/Kg/min.; type: functional, Canis lupus familiaris, Kidney; method in brief: as §1
[4] = system: Canis familiaris; assay: In vivo percent change in canine mean arterial blood pressure (MABP) at 30 ug/Kg/min.; type: functional, Canis lupus familiaris; method in brief: as §1
[5] = system: Canis familiaris; assay: Renal vasodilator activity in anesthetized dogs and percent change in mean arterial blood pressure (MABP) was determined at 3 ug/Kg/min; type: functional, Canis lupus familiaris; method in brief: as §1
[6] = system: Canis familiaris; assay: In vivo percent change in renal blood flow at 30 ug/Kg/min.; type: functional, Canis lupus familiaris, Kidney; method in brief: as §1
[7] = system: Canis familiaris; assay: In vivo percent change in canine renal vascular resistance (RVR) at 300 ug/Kg/min.; type: functional, Canis lupus familiaris; method in brief: as §1
[8] = system: Canis familiaris; assay: In vivo percent change in canine heart rate at 30 ug/Kg/min.; type: functional, Canis lupus familiaris; method in brief: as §1
[9] = system: Canis familiaris; assay: In vivo percent change in canine heart rate at 3 ug/Kg/min.; type: functional, Canis lupus familiaris; method in brief: as §1
[10] = system: Canis familiaris; assay: In vivo percent change in canine renal blood flow (RBF) at 300 ug/Kg/min.; type: functional, Canis lupus familiaris, Kidney; method in brief: as §1
[11] = system: Canis familiaris; assay: Renal vasodilator activity in anesthetized dogs and percent change in renal vascular resistance (RVR) was determined at 30 ug/Kg/min; type: functional, Canis lupus familiaris; method in brief: as §1
[12] = system: Canis familiaris; assay: In vivo percent change in canine mean arterial blood pressure (MABP) at 300 ug/Kg/min.; type: functional, Canis lupus familiaris; method in brief: as §1
[13] = system: Canis familiaris; assay: In vivo percent change in canine renal blood flow (RBF) at 30 ug/Kg/min.; type: functional, Canis lupus familiaris, Kidney; method in brief: as §1
[14] = system: Canis familiaris; assay: In vivo percent change in canine mean arterial blood pressure (MABP) at 3 ug/Kg/min.; type: functional, Canis lupus familiaris; method in brief: as §1
[15] = system: Canis familiaris; assay: In vivo percent change in canine renal vascular resistance (RVR) at 30 ug/Kg/min.; type: functional, Canis lupus familiaris; method in brief: as §1
[16] = Average max percent decrease in RVR (renal vascular resistance) was determined.
Method in brief: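 Secondary protocol in anesthetized dogs. Drug given as iv infusion at progressively increasing rates, each dose level for 5 min. The maximum effect is taken as the largest percent decrease in renal vascular resistance (RVR) reached with the compound. RVR is calculated as mean arterial blood pressure / mean renal blood flow.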

[17] = Ratio of ED30 of iliac vascular resistant (IVR) to the ED15 of RVR (renal vascular resistance); type: functional
Method in brief: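 Anesthetized dogs in the secondary cumulative-infusion protocol, each dose level 5 min. Selectivity ratio is the dose giving a 30% change in iliac vascular resistance divided by the RVR ED15, the cumulative dose decreasing renal vascular resistance by 15%.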

[18] = system: Canis familiaris; assay: Compound was evaluated for renal vasodilator activity and represented as ED15 (intravenous administration); type: functional; settings: Canis lupus familiaris
Method in brief: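 Secondary protocol in anesthetized dogs with iv infusion at progressively increasing rates, each level infused 5 min. Potency is the cumulative dose (µg/kg) that lowered renal vascular resistance (MABP / mean RBF) by 15%. Minimum change needed for significance (p = 0.95) is 16% for RVR.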

[19] = Ratio of ED20 of MABP (mean arterial blood pressure) to the ED15 of RVR ( renal vascular resistance).; type: functional
Method in brief: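 Anesthetized dogs in the secondary cumulative-infusion protocol, each dose level 5 min. Selectivity ratio is the dose giving a 20% change in mean arterial blood pressure divided by the cumulative dose lowering renal vascular resistance 15% (RVR ED15).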

[20] = system: Canis familiaris; assay: Renal vasodilator activity in anesthetized dogs and percent change in renal vascular resistance (RVR) was determined at 3 ug/kg min; type: functional, Canis lupus familiaris; method in brief: as §1
[21] = system: Canis familiaris; assay: Renal vasodilator activity in anesthetized dogs and percent change in renal blood flow (RBF) was determined at 3 ug/kg min; type: functional, Canis lupus familiaris, Kidney; method in brief: as §1
[22] = system: Canis familiaris; assay: Renal vasodilator activity in anesthetized dogs and percent change in mean arterial blood pressure (MABP) was determined at 300 ug/kg min; type: functional, Canis lupus familiaris; method in brief: as §1
[23] = system: Canis familiaris; assay: Renal vasodilator activity in anesthetized dogs and percent change in heart rate (HR) was determined at 300 ug/kg min; type: functional, Canis lupus familiaris; method in brief: as §1
[24] = system: Canis familiaris; assay: Renal vasodilator activity in anesthetized dogs and percent change in mean arterial blood pressure (MABP) was determined at 30 ug/kg min; type: functional, Canis lupus familiaris; method in brief: as §1
[25] = system: Canis familiaris; assay: Renal vasodilator activity in anesthetized dogs and percent change in renal blood flow (RBF) was determined at 30 ug/kg min; type: functional, Canis lupus familiaris, Kidney; method in brief: as §1
[26] = system: Canis familiaris; assay: Renal vasodilator activity in anesthetized dogs and percent change in heart rate (HR) was determined at 30 ug/kg min; type: functional, Canis lupus familiaris; method in brief: as §1
[27] = system: Canis familiaris; assay: Renal vasodilator activity in anesthetized dogs and percent change in renal blood flow (RBF) was determined at 300 ug/kg min; type: functional, Canis lupus familiaris, Kidney; method in brief: as §1
[28] = system: Canis familiaris; assay: Renal vasodilator activity in anesthetized dogs and percent change in renal vascular resistance (RVR) was determined at 30 ug/kg min; type: functional, Canis lupus familiaris; method in brief: as §1
[29] = system: Canis familiaris; assay: Renal vasodilator activity in anesthetized dogs and percent change in mean arterial blood pressure (MABP) was determined at 3 ug/kg min; type: functional, Canis lupus familiaris; method in brief: as §1
[30] = system: Canis familiaris; assay: Renal vasodilator activity in anesthetized dogs and percent change in heart rate (HR) was determined at 3 ug/kg min; type: functional, Canis lupus familiaris; method in brief: as §1
[31] = system: Canis familiaris; assay: Renal vasodilator activity in anesthetized dogs and percent change in renal vascular resistance (RVR) was determined at 300 ug/kg min; type: functional, Canis lupus familiaris; method in brief: as §1
[32] = system: Canis familiaris; assay: Renal vasodilator activity in anesthetized dogs and percent change in heart rate (HR) was determined at 300 ug/Kg/min; type: functional, Canis lupus familiaris; method in brief: as §1

| Compound | Change [1] | Change [2] | Change [3] | Change [4] | Change [5] | Change [6] | Change [7] | Change [8] | Change [9] | Change [10] | Change [11] | Change [12] | Change [13] | Change [14] | Change [15] | Decrease [16] | Ratio [17] | ED15 [18] | also measured |
| --- | --- | --- | --- | --- | --- | --- | --- | --- | --- | --- | --- | --- | --- | --- | --- | --- | --- | --- | --- |
| CC(Cc1ccccc1)(NC(=O)[C@@H]1CCCN1C(=O)CCCc1ccccc1)C(=O)NCCCN.Cl (stereo not given in full) | -3.5% | 0.5% | 4% | -0.5% | 0% | 5.5% | -11.5% | 0.3% | -1.5% | 10% | -6% | -3.5% | – | – | – | – | – | – | – |
| N=C(N)NCCC[C@H](NC[C@H](Cc1ccccc1)NC(=O)[C@@H]1CCCN1)C(=O)O | 0% | 0% | 0% | 0% | – | – | -2% | 0% | -3% | 0% | – | -2% | 3% | 0% | -3% | – | – | – | – |
| CC(Cc1ccccc1)(NC(=O)[C@@H]1CCCN1C(=O)CC12CC3CC(CC(C3)C1)C2)C(=O)N[C@@H](CCCN=C(N)N)C(=O)O (stereo not given in full) | -11.5% | 2% | 13% | 1% | -0.5% | – | 21.5% | 0.5% | 3.5% | -14% | – | 3% | 0.5% | – | -0.5% | 19% | 0 | 0.072 mg/kg | Ratio [19]: >84 |
| CC(Cc1ccc(O)cc1)(NC(=O)[C@@H]1CCCN1C(=O)CCCc1ccc(O)cc1)C(=O)N[C@@H](CCCN=C(N)N)C(=O)O (stereo not given in full) | – | – | – | – | – | – | – | – | – | – | – | – | – | – | – | 16% | < 9 | 0.0455 mg/kg | Change [20]: -19%; Change [21]: 20%; Change [22]: 1%; Change [23]: 2.4%; Change [24]: -3%; Change [25]: 28%; Change [26]: -7.5%; Change [27]: 28%; Ratio [19]: >1665; Change [28]: -20%; Change [29]: -2.5%; Change [30]: 3.5%; Change [31]: -17% |
| CC(Cc1ccccc1)(NC(=O)[C@@H]1CCCN1)C(=O)NCCCN.Cl.Cl (stereo not given in full) | -4% | – | 5% | -1% | – | 1% | -3% | -1% | -1% | 2% | – | -1% | – | 1% | -1% | – | – | – | Change [32]: 0% |
| N=C(N)NCCC[C@H](NC(=O)[C@H](Cc1ccccc1)NC(=O)[C@@H]1CCCN1C(=O)c1ccccc1)C(=O)Nc1ccc([N+](=O)[O-])cc1 (Bz-Pro-Phe-Arg-pNA) | – | – | – | – | – | – | – | – | – | – | – | – | – | – | – | 20% | > 20 | 0.297 mg/kg | Change [20]: 0%; Change [21]: 1.9%; Change [22]: -26.6%; Change [23]: -10%; Change [24]: 1.5%; Change [25]: 4.8%; Change [26]: -3%; Change [27]: 27%; Change [28]: -3%; Change [29]: 1.2%; Change [30]: 0%; Change [31]: -38.7% |
| CC(CN[C@@H](CCCN=C(N)N)C(=O)O)(Cc1ccccc1)NC(=O)[C@@H]1CCCN1C(=O)CCCc1ccccc1 (stereo not given in full) | -12% | -23% | 11% | 0% | -2% | 10% | -4% | -7% | 0% | 4% | -9% | 8% | – | – | – | – | – | – | – |
| CC(Cc1ccc(O)cc1)(NC(=O)[C@@H]1CCCN1C(=O)CCCc1ccc(O)cc1)C(=O)NCC(=O)N1CCC[C@H]1C(=O)O (stereo not given in full) ({Butanoyl(4-(4-HOPh))}-P[ξαMeY]GP-OH) | -6% | -1.5% | 4% | 1% | – | 0.5% | -5.9% | 0% | -7% | 9% | -0.5% | 3% | – | -2% | – | 13% | – | – | – |
| Cl.Cl.NCCCNC(=O)[C@H](Cc1ccccc1)NC(=O)[C@@H]1CCCN1 | -3% | -1% | 3.5% | 0% | – | – | -9% | -1% | -1.5% | 6.5% | – | -3.5% | 5% | -0.5% | -5% | – | – | – | – |
